This note sets out measurements from ChEMBL document CHEMBL1154300, “Monoterpenoid indole alkaloids from Alstonia yunnanensis” (J Nat Prod, 2009).

One assay concerns PANC-1. The experiment in a line: Cytotoxicity against human PANC1 cells after 48 hrs by MTT assay. As to conditions: PANC-1, 48 h. The class given is functional, cell-based.
Assay [1] concerns the target T1, Polyunsaturated fatty acid 5-lipoxygenase (Homo sapiens) (UniProt P09917).
T1 sequence (whole entry): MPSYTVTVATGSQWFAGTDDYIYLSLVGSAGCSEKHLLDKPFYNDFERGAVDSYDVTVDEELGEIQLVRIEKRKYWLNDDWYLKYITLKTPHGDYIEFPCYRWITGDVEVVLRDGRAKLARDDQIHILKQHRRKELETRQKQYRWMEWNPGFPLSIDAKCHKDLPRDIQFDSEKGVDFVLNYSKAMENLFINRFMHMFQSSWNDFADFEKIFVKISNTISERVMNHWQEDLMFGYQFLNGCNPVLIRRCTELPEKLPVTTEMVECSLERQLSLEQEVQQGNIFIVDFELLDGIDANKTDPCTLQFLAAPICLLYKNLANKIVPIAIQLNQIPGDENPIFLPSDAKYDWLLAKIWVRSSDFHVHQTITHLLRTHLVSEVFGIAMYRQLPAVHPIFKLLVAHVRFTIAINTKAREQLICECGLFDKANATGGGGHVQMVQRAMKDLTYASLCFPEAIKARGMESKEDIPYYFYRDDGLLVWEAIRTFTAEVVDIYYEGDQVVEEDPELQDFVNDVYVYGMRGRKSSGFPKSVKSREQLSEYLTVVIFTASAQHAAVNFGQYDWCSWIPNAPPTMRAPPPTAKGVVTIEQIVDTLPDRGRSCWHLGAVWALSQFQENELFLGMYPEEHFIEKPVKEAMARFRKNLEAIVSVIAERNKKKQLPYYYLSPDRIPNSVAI
The experiment in a line: Inhibition of 5-LOX at 100 uM after 5 mins. In a few lines:
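Tested in an anti-inflammatory panel against Cox-1, Cox-2 and 5-Lox.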

A further assay concerns HL-60. The experiment in a line: Cytotoxicity against human HL60 cells after 48 hrs by MTT assay. The class given is functional, cell-based. As to conditions: HL-60, 48 h.
Assay [2] addresses Prostaglandin G/H synthase 1 (Homo sapiens) (UniProt P23219). As to conditions: at 100 µM.

Structures are written as SMILES.

Prostaglandin G/H synthase 1 (Homo sapiens), sequence (P23219 whole entry): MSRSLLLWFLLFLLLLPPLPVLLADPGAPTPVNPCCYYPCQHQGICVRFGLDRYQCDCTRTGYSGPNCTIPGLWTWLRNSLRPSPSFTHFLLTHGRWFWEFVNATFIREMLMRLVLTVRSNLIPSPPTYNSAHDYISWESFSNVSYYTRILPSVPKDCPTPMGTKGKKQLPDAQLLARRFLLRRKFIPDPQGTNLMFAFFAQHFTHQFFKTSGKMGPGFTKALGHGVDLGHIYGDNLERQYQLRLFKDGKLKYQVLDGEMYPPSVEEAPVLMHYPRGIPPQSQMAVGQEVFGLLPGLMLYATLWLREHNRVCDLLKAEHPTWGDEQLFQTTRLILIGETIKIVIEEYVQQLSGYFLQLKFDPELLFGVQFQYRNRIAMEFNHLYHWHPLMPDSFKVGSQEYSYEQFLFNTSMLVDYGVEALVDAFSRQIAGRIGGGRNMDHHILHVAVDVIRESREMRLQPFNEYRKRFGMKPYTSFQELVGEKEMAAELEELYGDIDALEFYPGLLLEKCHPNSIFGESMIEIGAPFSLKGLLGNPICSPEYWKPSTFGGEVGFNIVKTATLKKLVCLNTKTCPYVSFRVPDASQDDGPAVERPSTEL

The IC50 is the concentration that gives 50% inhibition. The low end stands for greater potency, the high end for weaker potency. For orientation: inhibition means the share of the control response that was lost under treatment. Higher therefore signals a response far below the control. With `CC(=O)OC1C2C3C[C@H]4C5=[N+](C)c6ccccc6[C@]51C[C@@H]2[N+]4([O-])[C@@H](C)[C@@H]3C(=O)[O-]` (some centres not stated), the 50% inhibitory concentration (IC50) in the assay with PANC-1 and in the assay with HL-60 was more than 40 µM in each case. The inhibition was less than 0% in assay [1] and 45% in assay [2].
As to `CO[C@@H]1O[C@@H](O)[C@@H]2C3C[C@H]4c5[nH]c6ccccc6c5C[C@@H]2N4[C@@H](C)[C@H]31` [ALSTOYUNINE A], the 50% inhibitory concentration (IC50) in the assay on PANC-1 and in the assay on HL-60 was more than 40 µM in each case. Moreover, the inhibition in assay [1] was 38.4%; in assay [2], 27.8%.
`CO[C@@H]1O[C@@H](O)[C@H]2C3C[C@H]4c5[nH]c6ccccc6c5C[C@@H]([C@@H]31)N4[C@H]2C` [ALSTOYUNINE B]: the IC50 in the assay with PANC-1 and with HL-60 was more than 40 µM each time. Besides, the figures for the inhibition in assay [1] and in assay [2] were 33.5% and 26.8%, respectively.
Take `CC(=O)OC1C2C3C[C@H]4C5=[N+]([O-])c6ccccc6[C@]51C[C@@H]2[N+]4([O-])[C@@H](C)[C@@H]3C(=O)O` (some centres not stated) [ALSTOYUNINE D]: the IC50 in the assay on PANC-1 and in the assay with HL-60 was more than 40 µM each time. Moreover, the inhibition was less than 0% in assay [1] and 39.3% in assay [2].
Regarding `C/C=C1/C[N+]2([O-])[C@H]3CC1C1C(OC(C)=O)[C@@]4(C[C@@H]12)C3=Nc1ccccc14` (some centres not stated) [ALSTOYUNINE E], the IC50 with PANC-1 and in the assay on HL-60 was more than 40 µM in each case. Besides, the inhibition in assay [1] was 77.2%; in assay [2], 41.8%.
Regarding `COC(C)[C@H]1C2C[C@H]3C4=Nc5ccccc5[C@]45C[C@@H](C2C5OC(C)=O)N3[C@@H]1O` (some centres not stated) [ALSTOYUNINE F], the values for the half-maximal inhibitory concentration (IC50) in the assay on PANC-1 and with HL-60 were 21.7 µM and 3.89 µM, respectively. In addition, the inhibition was 61.8% in assay [1] and 39.8% in assay [2].
Turning to `CC[C@@]12CC(C(=O)OC)=C3Nc4cc(OC)ccc4[C@@]34CCN(C(=O)[C@@H]3O[C@@H]31)[C@@H]24` [ALSTOYUNINE G], the half-inhibitory concentration (IC50) in the assay on PANC-1 and in the assay with HL-60 was more than 40 µM each time. Further, the inhibition in assay [1] was less than 0%; in assay [2], 37.2%.
For the molecule `CC[C@@]12CC(C(=O)OC)=C3Nc4cc(OC)ccc4[C@@]34CCN(C[C@@H](Cl)[C@@H]1O)[C@@H]24` [ALSTOYUNINE H], the IC50 in the assay on PANC-1 and in the assay on HL-60 was more than 40 µM throughout. The inhibition is 0.84% in assay [1] and less than 0% in assay [2].
